In ChEMBL document CHEMBL1131052, “Bis-substituted malonic acid hydroxamate derivatives as inhibitors of human neutrophil collagenase (MMP8)” (J Med Chem, 1998):

The compounds below were run against Neutrophil collagenase (Homo sapiens, UniProt P22894) (assay: Inhibition of human neutrophil collagenase (Matrix metalloprotease-8)).
Summary of the method: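 Catalytic domain of MMP8 (Phe79–Gly242) at 8 nM; fluorogenic substrate Dnp-Pro-Leu-Gly-Leu-Trp-Ala-D-Arg-NH2 at 1 × 10^-5 M; 10 mM CaCl2, 100 mM NaCl, 50 mM Tris/HCl pH 7.6, 25 °C. Initial hydrolysis rates were taken from the fluorescence rise at 350 nm over 100 s. IC50 values were fitted from these rates, and Ki values were derived from the kinetic data.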

Neutrophil collagenase, sequence (P22894 whole entry, the tested form may be a part): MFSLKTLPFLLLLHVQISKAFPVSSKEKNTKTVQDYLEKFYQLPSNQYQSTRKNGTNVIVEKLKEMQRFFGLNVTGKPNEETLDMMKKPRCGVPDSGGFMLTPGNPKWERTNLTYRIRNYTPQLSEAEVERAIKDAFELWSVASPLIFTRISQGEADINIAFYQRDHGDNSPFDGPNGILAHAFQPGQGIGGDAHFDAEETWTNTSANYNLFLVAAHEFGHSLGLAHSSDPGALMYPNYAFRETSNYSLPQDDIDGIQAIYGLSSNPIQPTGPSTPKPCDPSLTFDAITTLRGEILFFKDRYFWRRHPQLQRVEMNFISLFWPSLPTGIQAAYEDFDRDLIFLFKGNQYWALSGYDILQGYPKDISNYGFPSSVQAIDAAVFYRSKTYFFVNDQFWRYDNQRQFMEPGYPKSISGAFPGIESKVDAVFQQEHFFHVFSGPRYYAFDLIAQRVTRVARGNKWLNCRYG

Row | Compound | Ki
1 | O=C(NO)C1(C(=O)NCc2ccccc2)Cc2ccccc2C1 | 1.5 µM
2 | CC(Cc1ccccc1)(C(=O)NO)C(=O)NCc1ccccc1 (stereo not given) | 1.1 µM
3 | CC(Cc1ccccc1)(C(=O)NO)C(=O)NCCc1ccccc1 (stereo not given) | 9.6 µM
4 | CC(Cc1ccccc1)(C(=O)NO)C(=O)Nc1cccc2ccccc12 (stereo not given) | 45 µM
5 | CCOC(=O)C(C)(CC(C)C)C(=O)NO (stereo not given) | 41 µM
6 | CC(Cc1ccccc1)(C(=O)NO)C(=O)NCCCCc1ccccc1 (stereo not given) | 0.38 µM
7 | CC(Cc1ccccc1)(C(=O)NO)C(=O)NCc1ccc(C(=O)O)cc1 (stereo not given) | 41 µM
8 | CC(Cc1ccccc1)(C(=O)NO)C(=O)N1CCc2ccccc2C1 (stereo not given) | 8.1 µM
9 | O=C(NO)C1(C(=O)NCCCc2ccccc2)Cc2ccccc2C1 | 0.3 µM
10 | CCOC(=O)C(C)(Cc1ccccc1)C(=O)NO (stereo not given) | 11 µM
11 | CC(Cc1ccccc1)(C(=O)NO)C(=O)NCCCc1ccccc1 (stereo not given) | 0.24 µM
12 | CC(=O)NC(Cc1ccccc1)(C(=O)NO)C(=O)NCc1ccccc1 (stereo not given) | 2.3 µM
13 | CC(Cc1ccccc1)(C(=O)NO)C(=O)Nc1ccccc1 (stereo not given) | 44 µM
14 | O=C(NO)C1(C(=O)NCCCc2ccccc2)Cc2ccccc2-c2ccccc2C1 | 1.9 µM
15 | O=C(NO)C(O)(Cc1ccccc1)C(=O)NCc1ccccc1 (stereo not given) | 1.9 µM
